This is an account of results in ChEMBL document CHEMBL4184338, “In Vitro and In Vivo Demonstration of Human-Ovarian-Cancer Necrosis through a Water-Soluble and Near-Infrared-Absorbing Chlorin” (J Med Chem, 2018).

A short description of series [1]: Solubility in 25% aqueous ethanolic medium at 25 degC after 24 hrs by UV-VIS spectrometric method. Format: physicochemical.
The nature of series [2]: Induction of singlet oxygen generation in methanol at 3 uM in presence of light by DPBF-based chemical trapping method. Type of series: functional.
Series [3] in a line: Drug uptake in human SKOV3 cells at 20 uM after 1 hr in presence of 200 J/cm'2 light by Hoechst 33342 staining-based confocal microscopic method. Type of series: ADME, cell-based. The note with it: sk-ov-3, 1 h. The method in brief: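 SKOV-3 cells on chambered glass slides incubated with 20 μM compound for 1 h. Rinsed with PBS, stained with Hoechst 33342 (1 μg/mL), imaged by confocal microscopy.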

Series [4] in a line: Drug uptake in mitochondria of human SKOV3 cells at 20 uM after 1 hr in presence of 200 J/cm'2 light by MitoTracker Red probe/Hoechst 33342 staining-based confocal microscopic method. Format: ADME. Conditions: sk-ov-3, 1 h.
In series [5] the test system is SK-OV-3. Description: Phototoxicity against human SKOV3 cells assessed as decrease in cell viability after 24 hrs in presence of 200 J/cm'2 light by MTT assay. Type of series: functional, cell-based. Summed up:
(§1)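 Cell lines given varied compound concentrations, then irradiated (600-750 nm source, 200 J/cm2 at 50 mW/cm2) or kept dark. Viability by MTT at 24 h after treatment; IC50 from the dose-response. Three independent experiments averaged.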
(Tetrazolium dyes change colour on reduction, which living cells bring about.)

For a further series, the system named is IMR-32. Description: Phototoxicity against human IMR32 cells assessed as decrease in cell viability after 24 hrs in presence of 200 J/cm'2 light by MTT assay. Format: functional, cell-based. Conditions: IMR-32, light or radiation study. Summed up:
as §1

For the next series, the system named is MCF7. Description: Phototoxicity against human MCF7 cells assessed as decrease in cell viability after 24 hrs in presence of 200 J/cm'2 light by MTT assay. Type of series: functional, cell-based. The note with it: MCF7, light or radiation study. Summed up: as §1
A further series relates to MDA-MB-231. As to the kind of experiment: Phototoxicity against human MDA-MB-231 cells assessed as decrease in cell viability after 24 hrs in presence of 200 J/cm'2 light by MTT assay. Format: functional, cell-based. The note with it: MDA-MB-231, light or radiation study. Summed up:
as §1

Series [6] in a line: Dark toxicity in human SKOV3 cells assessed as alteration in cell morphology by phase-contrast microscopic method. Type of series: cell-based. The note with it: sk-ov-3. The method in brief:
(§2)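 SKOV-3 cells given compound, kept dark or irradiated (200 J/cm2, 50 mW/cm2). Morphology examined by phase-contrast microscopy (100X).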

Series [7] has as its system SK-OV-3. As to the kind of experiment: Phototoxicity in human SKOV3 cells assessed as alteration in cell morphology in presence of 200 J/cm'2 light by phase-contrast microscopic method. Format: functional, cell-based. Summed up:
as §2

For series [8], the system named is SK-OV-3. Description: Cell cycle arrest in human SKOV3 cells assessed as accumulation at sub-G1 phase at 20 uM after 12 hrs in presence of 200 J/cm'2 light by propidium iodide staining-based flow cytometric method (reference value: 7%). Format: functional.
The test system of series [9] is SK-OV-3. Description: Cell cycle arrest in human SKOV3 cells assessed as accumulation at sub-G1 phase at 20 uM after 24 hrs in presence of 200 J/cm'2 light by propidium iodide staining-based flow cytometric method (reference value: 7%). Format: functional.
Series [10] has as its system SK-OV-3. As to the kind of experiment: Induction of necrosis in human SKOV3 cells at 20 uM in presence of 200 J/cm'2 light by propidium iodide staining-based flow cytometric method (reference value: 7.45%). Type of series: functional. Summed up: (§3)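 Unfixed SKOV-3 cells given 20 μM compound, with or without light (600-720 nm, 200 J/cm2). Harvested, PBS-washed, stained with propidium iodide (10 μg/mL) for 20 min. PI-positive membrane-damaged fraction measured by flow cytometry.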
In general terms: In flow cytometry, cells or beads pass a laser one at a time.

Series [11] in a line: Photostability of compound. Type of series: physicochemical.
Series [12] concerns SK-OV-3. As to the kind of experiment: Induction of reactive oxygen species formation in human SKOV3 cells at 20 uM in presence of 200 J/cm'2 light by CM-H2DCFDA probe-based confocal microscopic method. Type of series: functional, cell-based.
The test system of series [13] is SK-OV-3. Description: Induction of reactive oxygen species formation in human SKOV3 cells at 20 uM in presence of 200 J/cm'2 light by CM-H2DCFDA probe-based flow cytometric method (reference value: <1%). Type of series: functional.
The species entered for series [14] is Homo sapiens. As to the kind of experiment: Disruption of F-actin organization in human SKOV3 cells at 20 uM in presence of 200 J/cm'2 light by TRITC labeled phalloidin/DAPI staining-based confocal microscopic method. Format: cell-based. The method in brief: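 SKOV-3 cells on coverslips: untreated, 20 μM compound in the dark, or 20 μM compound plus irradiation (600-720 nm, 200 J/cm2). Fixed in 4% paraformaldehyde/PBS, permeabilised with 0.1% Triton X-100, stained with TRITC-phalloidin (1:50, 1 h). DAPI counterstain, confocal imaging.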

Series [15] has as its system SK-OV-3. Description: Disruption of mitochondrial membrane potential in human SKOV3 cells at 20 uM in presence of 200 J/cm'2 light by MitoTracker Red probe/Hoechst 33342 staining-based confocal microscopic method. Type of series: functional, cell-based. Summed up:
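Control SKOV-3 cells and cells after photodynamic treatment (20 μM compound, 600-720 nm, 200 J/cm2) loaded with 200 nM MitoTracker Red CMXRos, 30 min at 37 °C. Formaldehyde-fixed, nuclear counterstain, confocal microscopy.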

Series [16] has as its system SK-OV-3. Description: Antitumor activity against human SKOV3 cells xenografted in FoxN1 nude mouse assessed as decrease in tumor volume at 20 mg/kg, iv measured up to day 14 in presence of 100 J/cm'2 light. Format: functional, organism-based. The method in brief: (§4)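 3-4 million SKOV-3 cells injected subcutaneously into the flank of 6-8 week old FoxN1 nude mice (20-25 g). At tumour volumes of about 100-150 mm3, randomised into four groups of six: untreated, light only, compound only, and compound plus light. Compound given iv at 20 mg/Kg in physiological saline. Irradiation 24 h later at 100 J/cm2, 100 mW/cm2, 600-750 nm source, under ip ketamine (60 mg/Kg)/xylazine (8 mg/Kg). Tumour volume by calipers, V=LW2/2, followed over two weeks. Tissues processed for H&E histology.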
On the technique in general: Xenograft models place foreign cells or tissue in a host animal.

For series [17], the system named is SK-OV-3. Description: Antitumor activity against human SKOV3 cells xenografted in FoxN1 nude mouse assessed as disappearance of scar at site of tumor at 20 mg/kg, iv measured up to day 14 in presence of 100 J/cm'2 light. Format: functional, organism-based. The method in brief: as §4
For series [18], the system named is SK-OV-3. Description: Antitumor activity against human SKOV3 cells xenografted in FoxN1 nude mouse assessed as elimination of neoplastic cells in tumor at 20 mg/kg, iv measured on day 14 in presence of 100 J/cm'2 light by hematoxylin-and-eosin staining-based assay. Type of series: functional, organism-based. Summed up: as §4
In series [19] the test system is Mus musculus. As to the kind of experiment: Toxicity in FoxN1 nude mouse xenografted with human SKOV3 cells assessed as effect on skin around peritumoral area at 20 mg/kg, iv measured up to day 14 in presence of 100 J/cm'2 light. Format: organism-based. Conditions: in vivo. The method in brief:
as §4

Series [20] can be described thus: Drug uptake in neoplastic tumor of FoxN1 nude mouse xenografted with human SKOV3 cells at 20 mg/kg administered intratumorally measured at 12 hrs by fluorescence microscopic method. Format: ADME, organism-based, Neoplasm. Conditions: in vivo, other. The method in brief:
(§5)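 Compound injected intratumorally into SKOV-3 xenograft-bearing nude mice. Tumours biopsied 12 h after administration, then sectioned. Sections DAPI-counterstained and examined for red compound fluorescence by fluorescence microscopy.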

Series [21] is described as follows: Drug uptake in stromal cells of FoxN1 nude mouse xenografted with human SKOV3 cells at 20 mg/kg administered intratumorally measured at 12 hrs by fluorescence microscopic method. Type of series: ADME, organism-based. The note with it: in vivo, other. Summed up:
as §5

A short description of series [22]: Drug uptake in fibrous tissue cells of FoxN1 nude mouse xenografted with human SKOV3 cells at 20 mg/kg administered intratumorally measured at 12 hrs by fluorescence microscopic method. Conditions: in vivo, other. Type of series: ADME, organism-based. The method in brief: as §5
In series [23] the test system is Mus musculus. Description: Toxicity in FoxN1 nude mouse xenografted with human SKOV3 cells assessed as effect on liver morphology at 20 mg/kg, iv measured on day 14 in presence of 100 J/cm'2 light by hematoxylin-and-eosin staining-based assay. Format: organism-based. Conditions: in vivo. Summed up: as §4
Series [24] concerns Mus musculus. Description: Toxicity in FoxN1 nude mouse xenografted with human SKOV3 cells assessed as effect on kidney morphology at 20 mg/kg, iv measured on day 14 in presence of 100 J/cm'2 light by hematoxylin-and-eosin staining-based assay. Format: organism-based. The note with it: in vivo. The method in brief:
as §4

For series [25], the system named is Mus musculus. Description: Toxicity in FoxN1 nude mouse xenografted with human SKOV3 cells assessed as effect on spleen morphology at 20 mg/kg, iv measured on day 14 in presence of 100 J/cm'2 light by hematoxylin-and-eosin staining-based assay. Type of series: organism-based. Conditions: in vivo. The method in brief:
as §4

Series [26] has as its system Mus musculus. As to the kind of experiment: Toxicity in FoxN1 nude mouse xenografted with human SKOV3 cells assessed as effect on heart morphology at 20 mg/kg, iv measured on day 14 in presence of 100 J/cm'2 light by hematoxylin-and-eosin staining-based assay. Format: organism-based. The note with it: in vivo. The method in brief:
as §4

In series [27] the test system is Mus musculus. As to the kind of experiment: Toxicity in FoxN1 nude mouse xenografted with human SKOV3 cells assessed as effect on lung morphology at 20 mg/kg, iv measured on day 14 in presence of 100 J/cm'2 light by hematoxylin-and-eosin staining-based assay. Conditions: in vivo. Type of series: organism-based. The method in brief: as §4
The test system of series [28] is SK-OV-3. As to the kind of experiment: Induction of reactive oxygen species formation in human SKOV3 cells at 20 uM in absence of light by CM-H2DCFDA probe-based confocal microscopic method. Type of series: cell-based. Conditions: sk-ov-3, 20 µM.
The subject of series [29] is SK-OV-3. As to the kind of experiment: Cell cycle arrest in human SKOV3 cells assessed as accumulation at sub-G1 phase at 20 uM after 12 hrs in absence of light by propidium iodide staining-based flow cytometric method (reference value: 2.2%). Conditions: sk-ov-3, 12 h.
For series [30], the system named is SK-OV-3. As to the kind of experiment: Induction of necrosis in human SKOV3 cells at 20 uM in absence of light by propidium iodide staining-based flow cytometric method (reference value: 7.03%). Type of series: cell-based. The note with it: sk-ov-3, 20 µM. Summed up:
as §3

The species entered for series [31] is Homo sapiens. Description: Binding affinity to F-actin in human SKOV3 cells at 20 uM after 1 hr in presence of 200 J/cm'2 light by TRITC labeled phalloidin/DAPI staining-based confocal microscopic method.

≈ marks a conversion by molar mass, not a printed value. Calls of active or inactive are those of the source. The rule behind the calls is not given here.

In series [1], `Oc1cccc(-c2c3nc(c(-c4cccc(O)c4)c4ccc([nH]4)c(-c4cccc(O)c4)c4nc(c(-c5cccc(O)c5)c5ccc2[nH]5)CC4)C=C3)c1` [TEMOPORFIN] yielded a solubility at 24 h of 600 µM (≈ 408 µg/mL).
For `Oc1ccc(-c2c3nc(c(-c4ccc(O)c(O)c4)c4ccc([nH]4)c(-c4ccc(O)c(O)c4)c4nc(c(-c5ccc(O)c(O)c5)c5ccc2[nH]5)CC4)C=C3)cc1O`, the Activity in series [2] is 80%; in the series on SK-OV-3 [5] it was “Dose-dependent effect”; in [6], “Non-Toxic”; with SK-OV-3 [8], 59.6%; in the series with SK-OV-3 [9], 76.7%; in the series with SK-OV-3 [10], 79.48%. Besides, the Activity is listed as 73% with SK-OV-3 [13]; “Non-Toxic” in the series on Mus musculus [19]; “Non-Toxic” in the series with Mus musculus [23]; “Non-Toxic” in the series with Mus musculus [24]; “Non-Toxic” in the series with Mus musculus [25]; “Non-Toxic” with Mus musculus [26]. Besides, the Activity result in the series on Mus musculus [27] was “Non-Toxic”; in the series on SK-OV-3 [28], “Non-Toxic”; in the series with SK-OV-3 [29] it was 1%; with SK-OV-3 [30], 8.98%. The same molecule registered a solubility at 24 h in series [1] of 3640 µM (≈ 2710 µg/mL). The Drug uptake entry in [3] is on record as “Active”; in series [4], “Active”; in series [20], “Active”; in series [21], “Not Active”; in series [22], “Not Active”. In addition, the IC50 in the series with SK-OV-3 [5] (SK-OV-3, light or radiation study) amounted to 11.2 µM; with IMR-32, 3.5 µM; in the series with MCF7, 4.4 µM; with MDA-MB-231, 6.1 µM. Besides, the result in the series on SK-OV-3 [7], in the series on SK-OV-3 [12], in the series filed under Homo sapiens [14], in the series on SK-OV-3 [15], in the series with SK-OV-3 [16] and in the series with SK-OV-3 [17] was Active. In addition, the result in the series on SK-OV-3 [18] and in the series listed under Homo sapiens [31] was Active. The Stability entry in [11] is given as “Stable”.

The solubility is the dissolved amount per volume that the medium holds. A word on the IC50: it is the concentration at which inhibition is half-maximal.
